# Bioassay records deposited in PubChem by several laboratories.
# The list is not random: actives were taken first. Their share in the collection is about 3.4%.
# TMEM16A inh: inhibitors of mouse TMEM16A calcium-activated chloride channel | AID 588511 | actives 1.2% (n = 310,000) | HEK293 TMEM16A/YFP iodide influx fluorescence, ionomycin | normalized B-score (activity score, 25-100; higher = stronger inhibition) at 10 µM;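 active = ratio plate-corrected score three or more library SD toward inhibition, starting fluorescence score within five deviations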;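 also: score derived from kinetic fluorescence span divided by baseline fluorescence per well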
# VIM-2 inhibitor: blocks Pseudomonas aeruginosa VIM-2 metallo-beta-lactamase. actives 0.89% (n = 290,000). purified VIM-2, nitrocefin hydrolysis, epi-absorbance fluorescence. AID 1527. inhibition, % at 5.6 µM;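 active = inhibition above the mean of all tested compounds plus 3 SD, cutoff set per screening run, cut at about 7.5% in these data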;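 also: red hydrolysis product quenches plate fluorescence so inhibitors raise well fluorescence; 0% = enzyme with DMSO and 100% = DMSO without enzyme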
# CHT inh: inhibits the human high affinity choline transporter. B-score at 10 µM. actives 0.86% (n = 310,000). CHT-expressing cells, membrane potential dye, choline response; active compounds read low. AID 488975;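 active = B-score over 3 SD under the library average, and starting fluorescence ratio not unusually high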;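 also: choline stimulus applied at its EC90 after an EC20 pre-addition; B-score computed on integrated fluorescence ratio after choline addition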
# Target sequence (Q9GZV3 whole entry, looked up): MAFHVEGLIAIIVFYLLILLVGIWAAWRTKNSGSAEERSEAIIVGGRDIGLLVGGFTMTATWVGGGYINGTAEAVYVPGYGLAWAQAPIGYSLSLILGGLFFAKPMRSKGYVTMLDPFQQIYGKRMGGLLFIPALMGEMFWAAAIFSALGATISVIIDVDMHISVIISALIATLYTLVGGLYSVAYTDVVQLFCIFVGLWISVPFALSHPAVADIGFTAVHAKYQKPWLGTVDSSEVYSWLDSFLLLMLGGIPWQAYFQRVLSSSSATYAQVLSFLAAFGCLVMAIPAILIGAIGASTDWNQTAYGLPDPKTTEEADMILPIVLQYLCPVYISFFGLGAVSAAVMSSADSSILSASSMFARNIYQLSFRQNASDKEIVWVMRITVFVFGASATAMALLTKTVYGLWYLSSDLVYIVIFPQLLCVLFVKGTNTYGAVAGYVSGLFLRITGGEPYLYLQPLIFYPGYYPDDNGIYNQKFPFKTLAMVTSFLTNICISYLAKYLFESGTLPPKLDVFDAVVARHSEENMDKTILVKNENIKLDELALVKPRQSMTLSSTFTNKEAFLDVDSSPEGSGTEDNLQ
# IMP-1 inh: inhibitors of Pseudomonas aeruginosa IMP-1 metallo-beta-lactamase; purified IMP-1, nitrocefin hydrolysis, epi-absorbance fluorescence; inhibition, % at 5.6 µM; actives 0.45% (n = 290,000);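 active = inhibition above the mean plus 3 SD of all compounds in the same screening run, cut at about 4.5% in these data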;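 also: 0% = IMP-1 with DMSO and 100% = DMSO wells lacking enzyme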
#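 System: purified IMP-1 / Input: IMP-1 dispensed at 0.2 nM / Medium: 50 mM HEPES pH 7.1, 50 µM ZnSO4, 0.05% Brij 35 / Timing: 15 min enzyme–compound preincubation, then 25 min nitrocefin reaction, 25 °C / Technique: plate fluorescence quenching by hydrolysis product, ex 480/em 530 nm / Repeats: singlicate testing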
# CHT PAM: human CHT allosteric activation | Q9GZV3 | CHT-expressing cells, membrane potential dye, choline EC20; active compounds read high; LV-AA mutant CHT in HEK293 cells | B-score at 10 µM | actives 0.49% (n = 310,000) | AID 488977;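 active = initial fluorescence not abnormally high and integrated response B-score, plate-corrected, over 3 SD above library mean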
# ANO1 activ: activators or potentiators of mouse TMEM16A chloride channel | actives 0.3% (n = 340,000) | B-score at 10 µM | HEK293 TMEM16A/YFP-H148Q/I152L, iodide quench fluorescence; active compounds read low;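 active = fluorescence-ratio B-score plate-corrected deviation score at least 3 library SD below zero, with starting fluorescence score within 5 deviations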;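 also: channel opened by trigger with iodide after compound preincubation; score built on the fluorescence ratio of max minus min over baseline; more negative score means more quench and so TMEM16A activation or potentiation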
# CHT activ conf: human CHT activation, confirmatory screen; shares compounds with CHT PAM; CHT-expressing cells, membrane potential dye fluorescence (FDSS); % of choline EC20–EC90 response window; HEK293 expressing CHT LV-AA mutant; choline added at its EC20; activation, % at 10 µM; actives 91% (n = 2,500);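 active = primary screen active, with duplicate mean activation above negative control mean plus 3 SD, cut at about 11% in these data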
# HEK293 MP dye: activity in parental HEK293 cells lacking CHT; membrane potential dye fluorescence (FDSS); measured after EC20 choline addition; actives 62% (n = 2,500); AID 623908; ratio readout change at 10 µM, hits read low; shares compounds with CHT PAM;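 active = duplicate-averaged ratio beyond 3 SD from buffer wells, up or down, though filed actives are nearly all decreases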
# Numbers without * were called inactive; i = inactive; / = no result shown.
SMILES,TMEM16A inh,VIM-2 inhibitor,CHT inh,IMP-1 inh,CHT PAM,ANO1 activ,CHT activ conf,HEK293 MP dye
Cc1ccccc1OCc1occc1C(=O)Nc1cccc(-n2cnnn2)c1,i,-1,i,-1,i,i,/,/
O=C(Nc1ccc2c(c1)OCCO2)C(=O)NC1CC1,i,-2,i,-4,i,i,/,/
COc1ccc(C(=O)CN2CCN(c3cc(C)nc4ccccc34)CC2)cc1,i,-1,i,-3,8.5*,i,64*,-78*
COc1ccc(NS(=O)(=O)c2ccc(C(=O)N(C)Cc3cccs3)cc2)cc1,/,/,/,/,/,i,/,/
COc1ccc(N2CCc3c(C)nc4c(OC)cccc4c32)cc1,i,12*,i,-2,i,i,33*,-56*
CCN(CC(=O)Nc1c(F)cccc1F)C(=O)c1ccc(N2CCCC2=O)cc1,i,/,i,/,i,i,/,/
CC(C)/C(C=O)=C(/NC1CCCCC1)c1ccccc1,i,/,i,/,i,i,/,/
Cc1cccc(C(C)C)c1NC(=O)C(C)OC(=O)Cc1n[nH]c(=O)c2ccccc12 (configuration not stated),i,/,i,/,i,i,/,/
Cc1nn2c3ccccc3n(CCN3CCCCC3)c2nc1=O,i,-1,i,0,7.1*,i,39*,-42*
COc1cc(-c2nnc(SCC(=O)/C(C#N)=C(\C)N)o2)cc(OC)c1OC,i,-4,i,1,i,i,4,-23*
Cc1ccc(-n2[nH]c(C)c(C=Nc3ccc4[nH]c(=O)[nH]c4c3)c2=O)cc1,i,2,i,0,i,i,/,/
Cc1ccc(CNS(=O)(=O)c2ccc3c(c2)OCCO3)cc1,i,-2,i,-5,i,i,/,/
N=c1c(C(=O)NC2CCCC2)cc2c(=O)n3ccccc3nc2n1CCN1CCOCC1,i,1,i,-2,i,i,48*,-38*
CCCCCCCCCC[N+](C)(C)CC/C=C1/c2ccccc2Sc2ccc(Cl)cc21,i,-4,i,-4,8.2*,i,-1,-47*
COC(=O)c1ccc2c(=O)n(CCCN3CCOCC3)c(=S)[nH]c2c1,i,-2,i,-6,i,i,24*,-40*
CCOC(=O)C1(Cc2ccccc2C(F)(F)F)CCN(Cc2ccon2)CC1,i,-1,i,0,7*,i,20*,i
CC(CN1CCOCC1)OC(=O)c1cccc(Cl)c1 (configuration not stated),i,1,i,-5,i,i,/,/
COCCCNC1=C(Cl)C(=O)c2ccccc2C1=O,i,5,i,-2,i,i,/,/
N#CC1=C(S)N(c2ccccc2)C(c2ccc(-c3cc(Cl)ccc3Cl)o2)NC1=O (configuration not stated),i,-3,i,0,i,i,/,/
Cc1ccc(O)c(NC(=O)CSc2ccc(Cl)cc2)c1,i,-1,i,-2,i,i,/,/
COC(=O)CCc1c(C)[nH]c(C(=O)OCc2ccccc2)c1C,i,0,i,-2,i,i,/,/
CN(Cc1cccc2ccccc12)C(=O)c1cc(COc2c(F)cccc2F)on1,i,-1,i,-1,i,i,40*,i
CC(C)(C)OC(=O)C[C@H]1C/C=C\C[C@H](CC(=O)N[C@H](CO)Cc2ccccc2)C(=O)N2CCC[C@@H]2COC1=O,/,/,/,/,/,i,/,/
O=C(COC(=O)c1ccccc1NCCO)Nc1cc(C(F)(F)F)ccc1N1CCOCC1,i,0,i,-2,i,i,/,/
COc1ccc(N2C(=O)/C(=C\c3ccco3)N=C2SCC(=O)N(C(C)C)C(C)C)cc1Cl,i,1,i,1,i,i,13*,i
CC1CCC(C(C)C)C(OC(=O)C[n+]2cc(-c3ccc(Cl)cc3)n3c2CCC3)C1 (configuration not stated),i,-2,i,-3,14*,i,83*,i
